Screening data (PubChem)
Rows were chosen to be rich in hits. Some 2.3% of all compounds tested hit in one or more screens of this group.
TRPC4 potent = TRPC4 (mouse) allosteric potentiation; HEK293 TRPC4beta/mu-opioid, DAMGO EC20, Fluo-4 Ca2+ flux; active compounds read high; B-score at 10 µM; 310,000 tested, 0.42% active; AID 2227;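 active = B-score of calcium response area above 5 SD of library B-scores, with initial fluorescence ratio within 5 SD of library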
Target sequence (Q9QUQ5 whole entry, looked up): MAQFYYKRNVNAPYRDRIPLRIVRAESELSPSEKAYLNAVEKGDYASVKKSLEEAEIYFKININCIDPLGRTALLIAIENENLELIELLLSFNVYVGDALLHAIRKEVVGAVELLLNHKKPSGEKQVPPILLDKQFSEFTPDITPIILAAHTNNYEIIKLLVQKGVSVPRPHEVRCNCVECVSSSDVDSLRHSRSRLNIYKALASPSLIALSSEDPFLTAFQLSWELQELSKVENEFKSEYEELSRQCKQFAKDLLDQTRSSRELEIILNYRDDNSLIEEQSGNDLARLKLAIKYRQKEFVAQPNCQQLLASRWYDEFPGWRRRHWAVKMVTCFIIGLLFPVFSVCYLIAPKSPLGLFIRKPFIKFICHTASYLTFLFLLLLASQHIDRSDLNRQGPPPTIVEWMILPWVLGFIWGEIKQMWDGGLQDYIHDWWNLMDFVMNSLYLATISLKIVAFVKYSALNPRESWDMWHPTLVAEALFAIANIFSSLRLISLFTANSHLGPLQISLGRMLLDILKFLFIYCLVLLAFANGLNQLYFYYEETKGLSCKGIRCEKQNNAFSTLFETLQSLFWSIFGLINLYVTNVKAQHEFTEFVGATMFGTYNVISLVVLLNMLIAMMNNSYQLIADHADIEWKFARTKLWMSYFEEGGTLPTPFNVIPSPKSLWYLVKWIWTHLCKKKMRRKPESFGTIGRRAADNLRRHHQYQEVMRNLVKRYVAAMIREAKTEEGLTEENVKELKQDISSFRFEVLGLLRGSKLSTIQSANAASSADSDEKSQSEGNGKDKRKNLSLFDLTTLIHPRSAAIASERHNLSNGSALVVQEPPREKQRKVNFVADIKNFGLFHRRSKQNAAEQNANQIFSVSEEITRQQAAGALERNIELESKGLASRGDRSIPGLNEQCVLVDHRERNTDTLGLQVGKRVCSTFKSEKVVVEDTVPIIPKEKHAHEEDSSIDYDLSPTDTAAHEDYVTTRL
TRPC6 act = mouse TRPC6 channel activation; Q61143; B-score at 10 µM; AID 2550; HEK293-TRPC6 membrane potential dye fluorescence; active compounds read high; 310,000 tested, 0.13% active;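 active = B-score of the integrated fluorescence ratio above library mean plus 3 SD, and starting fluorescence ratio within library mean plus 5 SD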;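 note: higher score means more depolarization so channel activation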
TRPC4 agonist = opens the mouse TRPC4 cation channel. HEK293 TRPC4beta/mu-opioid, Fluo4 calcium fluorescence; active compounds read high. AID 2237. Q9QUQ5. B-score at 10 µM. 310,000 tested, 0.49% active;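 active = B-score above 5 SD of library B-scores, and initial fluorescence ratio not above library mean plus 5 SD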;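 note: positive B-score marks a calcium rise read as TRPC4 activation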
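Material: TRPC4beta and mu-opioid receptor HEK293 stable cells | Incubation: 45 min room-temperature Fluo4 loading, 110 s read | Detection: Kinetic Fluo4 calcium fluorescence | Measure: Integrated baseline-normalised fluorescence ratio, converted to per-well B score | Benchmarks: Low control buffer alone, high control maximal DAMGO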
TRPC6 inhibitor = mouse TRPC6 channel inhibition | B-score at 10 µM | 310,000 tested, 1.1% active | HEK293-TRPC6, membrane potential dye, ACh-evoked depolarization; active compounds read low;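 active = B-score under library mean minus 3 SD, initial fluorescence not abnormally high, positive integrated signal ratio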;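 note: B-score derived from integrated fluorescence ratio over the kinetic read; more negative B-score means stronger inhibition of depolarization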
TRPC4 block = inhibitors of mouse TRPC4 channel; Q9QUQ5; HEK293 TRPC4beta/mu-opioid, DAMGO-evoked Fluo4 calcium flux; active compounds read low; B-score at 10 µM; 300,000 tested, 0.39% active;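 active = B-score over 3 SD under the library average, no early fluorescence shift, positive overall ratio signal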
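System: stable TRPC4beta/mu-opioid receptor HEK293 cells; Dosing: single-point compound dosing; Measured by: Fluo4 Ca2+ flux fluorescence; Read-out basis: per-well B score of integrated baseline-normalized Fluo4 ratio.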
TRPC4 sel inh 2 = second selectivity test of TRPC6 inhibitors: effect on mouse TRPC4. shares compounds with TRPC6 inhibitor. HEK293 TRPC4/MOR, membrane potential dye fluorescence; channel activated by saturating DAMGO dose. inhibition, % at 10 µM. 920 tested, 42% active;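 active = compounds whose fluorescence signal differed from control wells by over 3 SD, either direction, in both duplicate plates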
TRPC4 spec = selectivity of TRPC6 inhibitors: effect on mouse TRPC4. activity change, negative = inhibition, % at 10 µM. shares compounds with TRPC6 inhibitor. HEK293 TRPC4/mu-opioid, membrane potential fluorescence. 920 tested, 61% active;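 active = rise or fall in signal beyond 3 SD of buffer-only wells in both replicate plates, either sign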;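 note: integrated kinetic ratio of fluorescence range over baseline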
HEK293 MPD ctr 2-1 = parental HEK293 nonspecific activity of TRPC6 inhibitors, second screen. shares compounds with TRPC6 inhibitor. parental HEK293 membrane potential dye fluorescence; maximal acetylcholine challenge after compound addition. signal change vs control, % at 10 µM. 920 tested, 31% active;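 active = membrane potential signal moving either way by over 3 SD of the maximum-effect control, in both duplicate plates, meaning non-specific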
HEK293 MPD ctr-1 = checks TRPC6 inhibitor effects in parental HEK293 cells. shares compounds with TRPC6 inhibitor. parental HEK293 membrane potential dye fluorescence. membrane potential signal change, % at 10 µM. 920 tested, 60% active. AID 2780;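 active = membrane potential signal shifting up or down by more than 3 SD of buffer-only wells, on both duplicate plates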
HEK293 MPD ctr-2 = counter-screen for TRPC6 modulators: effect in parental HEK293 cells; shares compounds with TRPC6 inhibitor; membrane potential dye fluorescence; membrane potential signal change, % at 10 µM; 2,400 tested, 51% active;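 active = membrane potential signal moves up or down beyond 5 SD from buffer-only wells, on both duplicate plates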
HEK293 MPD ctr 2-2 = second check of TRPC6 modulator effects in parental HEK293 cells. shares compounds with TRPC6 inhibitor. AID 488926. 2,400 tested, 14% active. inhibition, % at 10 µM. membrane potential dye fluorescence; after compound, maximal acetylcholine stimulation;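 active = membrane potential signal drops by more than 5 SD from the mean control signal, in both duplicate plates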
TRPC4 ctr mod = tests whether TRPC6 modulators also affect mouse TRPC4. shares compounds with TRPC6 inhibitor. HEK293 TRPC4/mu-opioid, membrane potential fluorescence. percent change from control (negative = decrease, positive = increase), % at 10 µM. 2,400 tested, 69% active;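 active = membrane potential signal moved up or down beyond 5 SD of buffer control wells, in both duplicate plates, actives on both sides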
TRPC4 ctr inh 2 = mouse TRPC4 off-target activity of TRPC6 modulators, second screen; shares compounds with TRPC6 inhibitor; HEK293 TRPC4/mu-opioid, membrane potential dye fluorescence; stimulated with maximal-effect DAMGO; inhibition, % at 10 µM; 2,400 tested, 55% active; AID 488928;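 active = drop in membrane potential signal beyond 5 SD of the control wells in both duplicate plates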;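 note: TRPC4 counter screen for TRPC6 hits run under conditions tuned for TRPC6 not TRPC4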
TRPC6 block conf = mouse TRPC6 inhibitor confirmation; HEK293-TRPC6, membrane potential dye, ACh-evoked depolarization; shares compounds with TRPC6 inhibitor; inhibition, % at 10 µM; 3,300 tested, 43% active;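 active = fluorescence ratio falls more than 5 SD below the full-stimulation control mean, in both duplicate runs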;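 note: integrated fluorescence ratio of peak minus minimum over baseline after agonist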
TRPC6 act conf = mouse TRPC6 activator confirmation; 2,800 tested, 11% active; activation, % at 10 µM; shares compounds with TRPC6 inhibitor; AID 488961; HEK293-TRPC6 membrane potential dye fluorescence, FDSS;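 active = ratio signal rise beyond 5 SD above unstimulated control wells' mean, seen in both duplicate runs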
Numbers stand for hits; i = inactive; nt = no result shown; + = active, no number.

SMILES	TRPC4 potent	TRPC6 act	TRPC4 agonist	TRPC6 inhibitor	TRPC4 block	HEK293 MPD ctr-2	HEK293 MPD ctr 2-2	TRPC4 ctr mod	TRPC4 ctr inh 2	TRPC6 block conf	TRPC6 act conf	others
Cc1cc(C)c2nc(C)cc(Nc3ccc(C(=O)NCCO)cc3)c2c1	i	i	i	-10.4	i	nt	nt	nt	nt	56.2%	i	TRPC4 sel inh 2=i;TRPC4 spec=-19.9%;HEK293 MPD ctr 2-1=-46.5%;HEK293 MPD ctr-1=-307.5%
Cc1ccc(NCc2nnc(SCCN3CCCCC3)n2CC2CCCO2)c(C)c1 (stereo not given)	i	i	i	-5.7	i	i	i	16%	35%	41%	i
Cc1ccc(C)c(OC(=O)c2cccnc2Cl)c1C	i	i	i	-6.2	i	i	i	i	i	i	i
Cc1oc(-c2ccccc2F)nc1CN1CCC(C(=O)NC2CCCc3ccccc32)CC1 (stereo not given)	i	i	i	-8.8	i	nt	nt	nt	nt	i	i	TRPC4 sel inh 2=34%;TRPC4 spec=29%;HEK293 MPD ctr 2-1=293%;HEK293 MPD ctr-1=9.1%
COc1ccc(CNC(=O)COC(=O)C2CCN(S(=O)(=O)c3ccccc3C(F)(F)F)CC2)cc1	i	i	i	i	i	nt	nt	nt	nt	nt	nt
CC(C)CCN1CC(=O)N2[C@@H](Cc3c([nH]c4ccccc34)C2(C)C)C1=O	i	i	i	i	i	nt	nt	nt	nt	nt	nt
OC(COC(c1ccccc1)c1ccccc1)CN1CCN(c2cccc(Cl)c2)CC1 (stereo not given)	i	i	i	i	i	nt	nt	nt	nt	nt	nt
COc1nccnc1NS(=O)(=O)c1ccc(NCc2ccccc2O)cc1	i	i	i	i	i	nt	nt	nt	nt	nt	nt
O=C(CN1CCS(=O)(=O)CC1)N/N=C/c1cccc(C(F)(F)F)c1	i	i	i	-5.3	i	i	i	i	i	i	i
Fc1cccc(Cc2noc(CN3CCN(C4CCc5ccccc5C4)CC3)n2)c1 (stereo not given)	i	i	i	-7.8	i	nt	nt	nt	nt	i	nt	TRPC4 sel inh 2=i;TRPC4 spec=14%;HEK293 MPD ctr 2-1=290%;HEK293 MPD ctr-1=13%
Cc1ccc(C)c(N(C(=O)c2snc(C(N)=O)c2N)C(C(=O)NCC2CCCO2)c2cccs2)c1 (stereo not given)	i	i	i	i	i	nt	nt	nt	nt	nt	nt
COc1cccc(CC(=O)NC2CCCN(Cc3ccccc3F)C2)c1 (stereo not given)	i	i	i	i	i	nt	nt	nt	nt	nt	nt
Cc1c(C(=O)OCC(C)(C)CN(C)C)oc2ccccc12	i	i	i	i	i	nt	nt	nt	nt	nt	nt
COC(=O)c1[nH]c2ccc(Br)cc2c1NC(=O)C(C)N1CCN(C2CCCCC2)CC1 (stereo not given)	i	i	i	-7.62	i	nt	nt	nt	nt	88.1%	i	TRPC4 sel inh 2=42.5%;TRPC4 spec=-17.9%;HEK293 MPD ctr 2-1=29.0%;HEK293 MPD ctr-1=-144.5%
N#CCCN(C(=O)COC(=O)c1ccc2c(=O)n3c(nc2c1)CCC3)c1ccc(F)cc1	i	i	i	i	i	nt	nt	nt	nt	nt	nt
CN(C)CCN(Cc1ccco1)C(=O)c1oc2ccccc2c1NC(=O)COc1ccccc1	i	i	i	-5.7	i	90%	i	i	85%	55%	i
CCC(C)(C)n1nnnc1C(c1ccc(F)cc1)N1CCN(C(=O)c2ccco2)CC1 (stereo not given)	i	i	i	-5.5	i	124%	i	28%	34%	i	nt
COc1ccccc1CNC(=O)N1CCN(c2ccccc2Cl)CC1	i	i	i	i	i	nt	nt	nt	nt	nt	nt
CCOC(=O)c1c(NC(=O)COC(=O)CCOc2ccc(C)cc2)sc(C(=O)N(C)C)c1C	i	14.3	i	i	i	480.5%	i	44.0%	66.0%	i	i
O=C(O)c1cc(S(=O)(=O)NC(CO)C(O)c2ccc([N+](=O)[O-])cc2)ccc1Br (stereo not given)	i	i	i	i	i	nt	nt	nt	nt	nt	nt
O=C(c1ccc(Cn2cc(Cl)cn2)o1)N1CCN(Cc2ccc3c(c2)OCO3)CC1	i	i	i	-5.65	i	98.0%	i	18.5%	i	40.0%	nt
O=C(NCC(c1ccco1)N1CCCC1)c1ccccc1Sc1ccc(C(F)(F)F)cc1[N+](=O)[O-] (stereo not given)	i	i	i	-6.6	i	nt	nt	nt	nt	i	i	TRPC4 sel inh 2=i;TRPC4 spec=3.1%;HEK293 MPD ctr 2-1=245%;HEK293 MPD ctr-1=i
Nc1c2c(nc3ccccc13)CSCC2	i	i	i	-7.21	i	nt	nt	nt	nt	55.4%	i	TRPC4 sel inh 2=13.0%;TRPC4 spec=-29.6%;HEK293 MPD ctr 2-1=i;HEK293 MPD ctr-1=-481.5%
CCOC(=O)N1CCC(N2CCCC(C(=O)c3cccc(OC(C)C)c3)C2)CC1 (stereo not given)	i	i	i	i	i	nt	nt	nt	nt	nt	nt
O/C(=C\c1ccc2ccccc2n1)c1ccncc1	i	46	66	i	i	+	+	186%	48%	nt	314%
SMILES	TRPC4 potent	TRPC6 act	TRPC4 agonist	TRPC6 inhibitor	TRPC4 block	HEK293 MPD ctr-2	HEK293 MPD ctr 2-2	TRPC4 ctr mod	TRPC4 ctr inh 2	TRPC6 block conf	TRPC6 act conf	others
CCOC(=O)c1sc2ncnc(N3CCN(C(=O)OCC)CC3)c2c1C	i	i	i	i	i	nt	nt	nt	nt	nt	nt
COc1ccc2c(c1)c(C(O)CN1CCC(Cc3ccccc3)CC1)c(C)n2C (stereo not given)	i	i	i	-12	i	nt	nt	nt	nt	78%	i	TRPC4 sel inh 2=26%;TRPC4 spec=-13%;HEK293 MPD ctr 2-1=i;HEK293 MPD ctr-1=-221%
CN(C)C(CNC(=O)c1cccc(NS(=O)(=O)c2ccc(Br)cc2)c1)c1ccco1 (stereo not given)	i	i	i	-5.7	i	i	i	9.5%	i	i	i
Cc1ccc(-c2nn3c(C)nnc3s2)cc1NC(=O)c1cccnc1	i	i	i	-9.7	i	-244%	i	-43%	40%	i	i
COc1cc(C2C(C#N)=C(N)Oc3cc(N(C)C)ccc32)cc2c1OCO2 (stereo not given)	i	12	64	i	i	256%	i	53%	i	i	62%
COc1ccc(CN2CCNC(=O)C2CC(=O)NCCCC2CCCC2)c(C)c1C (stereo not given)	i	i	i	i	i	nt	nt	nt	nt	nt	nt
O=C1CSC(c2c(F)cccc2Cl)N1c1cccc(F)c1 (stereo not given)	i	i	i	-5.1	i	i	i	12%	i	i	i
CCN1CCN(c2cc(C)c3cc(NC(=O)c4ccncc4)ccc3n2)CC1	i	i	i	-5.48	i	-100.5%	i	i	i	i	i
O=C(/C(=C/c1ccc(Cl)cc1)c1nc2ccccc2[nH]1)c1cccs1	i	i	i	-6.8	i	nt	nt	nt	nt	i	i	TRPC4 sel inh 2=i;TRPC4 spec=i;HEK293 MPD ctr 2-1=i;HEK293 MPD ctr-1=i
